Reference: ChEMBL document CHEMBL1255260, “Population pharmacokinetics of piperaquine after two different treatment regimens with dihydroartemisinin-piperaquine in patients with Plasmodium falciparum malaria in Thailand” (Antimicrob Agents Chemother, 2008)

What was measured:
[1] = AUC (0 to 60 days) in human adult with uncomplicated malaria at 31 mg/kg, perorally; type: ADME, organism-based; design: time < 1440 hr, dose 31 mg/kg, route oral; settings: plasma, po
Summary of the method: (§1)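 Oral dihydroartemisinin-piperaquine, supervised, with no food restriction, in patients aged 3–55 y. The total dose of 55 mg/kg piperaquine phosphate was given as four doses (0, 8, 24, 48 h) or three doses (0, 24, 48 h). Sparse plasma sampling ran to day 63, measured by SPE-LC-UV (LLOQ 5 or 2.5 ng/ml). AUCs came from individual NONMEM two-compartment estimates. Children were ≤12 y and <30 kg.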

Homo sapiens [2] = assay: Apparent peripheral volume of distribution with respect to bioavailability in human with uncomplicated malaria at 31 mg/kg, perorally; type: ADME, organism-based; settings: in vivo, po
Summary of the method: (§2)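 Population PK in 98 uncomplicated falciparum patients given dihydroartemisinin-piperaquine orally (55 mg/kg piperaquine phosphate total, 3- or 4-dose regimen). Patients gave a pretreatment sample, 2–4 early-window samples and one sample on days 7–63. Plasma piperaquine was measured by SPE-LC-UV. Log concentrations were fitted by NONMEM (FO/FOCE) to a two-compartment first-order absorption model with regimen as covariate.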

[3] = Terminal half-life in healthy human at 25 mg/kg, po after 29 days; type: ADME, organism-based; design: dose 25 mg/kg, route oral; settings: in vivo
[4] = Plasma concentration in human with uncomplicated malaria at 31 mg/kg, perorally four-dose treatment regimen measured at day 20; type: ADME, organism-based; design: dose 31 mg/kg, route oral; settings: po, read-out: MIC
Summary of the method: (§3)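 Plasma piperaquine concentrations were simulated from the final NONMEM population model (500 simulations at each sampling time up to day 63). This followed oral dihydroartemisinin-piperaquine at a 55 mg/kg piperaquine phosphate total, given once daily at 0, 24 and 48 h or as four doses at 0, 8, 24 and 48 h.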

[5] = Terminal half-life in human with uncomplicated malaria at 35 mg/kg, perorally after 35 days; type: ADME, organism-based; design: dose 35 mg/kg, route oral; settings: in vivo, po
[6] = Apparent oral clearance in human with uncomplicated malaria at 32 mg/kg, perorally after 35 days; type: ADME, organism-based; design: dose 32 mg/kg, route oral; settings: in vivo
[7] = Apparent steady-state volume of distribution with respect to bioavailability in human with uncomplicated malaria at 31 mg/kg, perorally after 63 days; type: ADME, organism-based; settings: in vivo, po, read-out: Vss/F; summary of the method: as §2
[8] = Apparent steady-state volume of distribution with respect to bioavailability in human with uncomplicated malaria at 32 mg/kg, perorally after 35 days; type: ADME, organism-based; settings: in vivo, po, read-out: Vss/F
[9] = Terminal half-life in high-fat fed healthy human at 4.2 mg/kg, po after 42 days; type: ADME, organism-based; design: dose 4.2 mg/kg, route oral; settings: in vivo
[10] = Apparent oral clearance in healthy human at 25 mg/kg, po after 29 days; type: ADME, organism-based; design: dose 25 mg/kg, route oral; settings: in vivo
[11] = AUC (3 to 20 days) in human adult with uncomplicated malaria at 31 mg/kg, perorally; type: ADME, organism-based; design: dose 31 mg/kg, route oral; settings: plasma, po; summary of the method: as §1
[12] = Apparent oral clearance in high-fat fed healthy human at 4.2 mg/kg, po after 42 days; type: ADME, organism-based; design: dose 4.2 mg/kg, route oral; settings: in vivo
[13] = Terminal elimination half-life in human with uncomplicated malaria at 31 mg/kg, perorally; settings: in vivo, po
[14] = Terminal half-life in human with uncomplicated malaria at 31 mg/kg, perorally after 63 days; type: ADME, organism-based; design: dose 31 mg/kg, route oral; settings: in vivo, po; summary of the method: as §2
[15] = Terminal half-life in human with uncomplicated malaria at 31 mg/kg, perorally; type: ADME, organism-based; design: dose 31 mg/kg, route oral; settings: in vivo, po; summary of the method: as §2
[16] = AUC (0 to 60 days) in children with uncomplicated malaria at 31 mg/kg, perorally; type: ADME, organism-based; design: time < 1440 hr, dose 31 mg/kg, route oral; settings: human, plasma, po; summary of the method: as §1
[17] = AUC (0 to 63 days) in uncomplicated malaria patient at 31 mg/kg, perorally four-dose treatment regimen; type: ADME, organism-based; design: time < 1512 hr, dose 31 mg/kg, route oral; settings: human, plasma, po; summary of the method: as §1
[18] = Apparent oral clearance in human with uncomplicated malaria at 31 mg/kg, perorally after 63 days; type: ADME, organism-based; design: dose 31 mg/kg, route oral; settings: in vivo; summary of the method: as §2
[19] = Terminal half-life in human with uncomplicated malaria at 32 mg/kg, perorally after 35 days; type: ADME, organism-based; design: dose 32 mg/kg, route oral; settings: in vivo, po
[20] = Apparent oral clearance in human with uncomplicated malaria at 35 mg/kg, perorally after 35 days; type: ADME, organism-based; design: dose 35 mg/kg, route oral; settings: in vivo
[21] = Plasma concentration in human with uncomplicated malaria at 31 mg/kg, perorally once daily for 3 days measured at day 20; type: ADME, organism-based; design: dose 31 mg/kg, route oral; settings: po, read-out: MIC; summary of the method: as §3
[22] = AUC (3 to 20 days) in uncomplicated malaria patient at 31 mg/kg, perorally once daily for 3 days; type: ADME, organism-based; design: dose 31 mg/kg, route oral; settings: human, plasma, po; summary of the method: as §1
[23] = Apparent steady-state volume of distribution with respect to bioavailability in human with uncomplicated malaria at 31 mg/kg, perorally; type: ADME, organism-based; settings: in vivo, po, read-out: Vss/F; summary of the method: as §2
[24] = Apparent steady-state volume of distribution with respect to bioavailability in healthy human at 4.2 mg/kg, po after 42 days; type: ADME, organism-based; settings: in vivo, read-out: Vss/F
[25] = Apparent volume of distribution with respect to bioavailability in human with uncomplicated malaria at 31 mg/kg, perorally; type: ADME, organism-based; settings: in vivo, po, read-out: Vc/F; summary of the method: as §2
[26] = AUC (3 to 20 days) in children with uncomplicated malaria at 31 mg/kg, perorally; type: ADME, organism-based; design: dose 31 mg/kg, route oral; settings: human, plasma, po; summary of the method: as §1
Homo sapiens [27] = assay: Apparent intercompartmental clearance with respect to bioavailability in human with uncomplicated malaria at 31 mg/kg, perorally; type: ADME, organism-based; settings: in vivo, po; summary of the method: as §2
[28] = Apparent oral clearance in healthy human at 4.2 mg/kg, po after 42 days; type: ADME, organism-based; design: dose 4.2 mg/kg, route oral; settings: in vivo
[29] = Apparent oral clearance in human with uncomplicated malaria at 31 mg/kg, perorally; type: ADME, organism-based; design: dose 31 mg/kg, route oral; settings: in vivo; summary of the method: as §2
[30] = Plasma concentration in human with uncomplicated malaria at 31 mg/kg, perorally at day 28; type: ADME, organism-based; design: dose 31 mg/kg, route oral; settings: po; summary of the method: as §3
[31] = AUC (0 to 63 days) in human with uncomplicated malaria at 31 mg/kg, perorally once daily for 3 days; type: ADME, organism-based; design: time < 1512 hr, dose 31 mg/kg, route oral; settings: plasma, po; summary of the method: as §1
[32] = Terminal half-life in healthy human at 4.2 mg/kg, po after 42 days; type: ADME, organism-based; design: dose 4.2 mg/kg, route oral; settings: in vivo
[33] = AUC (3 to 20 days) in uncomplicated malaria patient at 31 mg/kg, perorally four-dose treatment regimen; type: ADME, organism-based; design: dose 31 mg/kg, route oral; settings: human, plasma, po; summary of the method: as §1
[34] = Apparent steady-state volume of distribution with respect to bioavailability in high-fat fed healthy human at 4.2 mg/kg, po after 42 days; type: ADME, organism-based; settings: in vivo, read-out: Vss/F

AUC(0-t) at 1440 h [1]: 19400 ng·h/mL | Vp/F (Homo sapiens [2]): 24000 L | half-life [3]: 12 days | concentration at 20 day [4]: 13 ng/mL | half-life [5]: 14 days | CL/F [6]: 15 mL/min/kg | Vd/F [7]: 874 L/kg | Vd/F [8]: 574 L/kg | half-life [9]: 21 days | CL/F [10]: 16.7 mL/min/kg | AUC(0-t) [11]: 8650 ng·h/mL | CL/F [12]: 10 mL/min/kg | half-life [13]: 27.8 days | half-life [14]: 28 days | half-life [15]: 28 days | AUC(0-t) at 1440 h [16]: 25900 ng·h/mL | AUC(0-t) at 1512 h [17]: 20700 ng·h/mL | CL/F [18]: 23.3 mL/min/kg | half-life [19]: 23 days | CL/F [20]: 30.8 mL/min/kg | concentration at 72 h [21]: 12 ng/mL | AUC [22]: 8650 ng·h/mL | Vd/F [23]: 38100 L | Vd/F [24]: 716 L/kg | Vd/F [25]: 8660 L | AUC(0-t) [26]: 7580 ng·h/mL | CL/F (Homo sapiens [27]): 131 L/h | CL/F [28]: 19 mL/min/kg | CL/F [29]: 1100 mL/min | concentration at 28 day [30]: < 10 ng/mL | AUC at 1512 h [31]: 19400 ng·h/mL | half-life [32]: 20 days | AUC(0-t) [33]: 9070 ng·h/mL | Vd/F [34]: 365 L/kg
SMILES: Clc1ccc2c(N3CCN(CCCN4CCN(c5ccnc6cc(Cl)ccc56)CC4)CC3)ccnc2c1 [PIPERAQUINE]
